What follows are compounds tested against RNA-directed RNA polymerase (Hepacivirus hominis, UniProt O39930) (assay: Inhibitory concentration against HCV NS5B RNA dependent RNA polymerase).
Sequence of RNA-directed RNA polymerase (O39930 whole entry, the tested form may be a part): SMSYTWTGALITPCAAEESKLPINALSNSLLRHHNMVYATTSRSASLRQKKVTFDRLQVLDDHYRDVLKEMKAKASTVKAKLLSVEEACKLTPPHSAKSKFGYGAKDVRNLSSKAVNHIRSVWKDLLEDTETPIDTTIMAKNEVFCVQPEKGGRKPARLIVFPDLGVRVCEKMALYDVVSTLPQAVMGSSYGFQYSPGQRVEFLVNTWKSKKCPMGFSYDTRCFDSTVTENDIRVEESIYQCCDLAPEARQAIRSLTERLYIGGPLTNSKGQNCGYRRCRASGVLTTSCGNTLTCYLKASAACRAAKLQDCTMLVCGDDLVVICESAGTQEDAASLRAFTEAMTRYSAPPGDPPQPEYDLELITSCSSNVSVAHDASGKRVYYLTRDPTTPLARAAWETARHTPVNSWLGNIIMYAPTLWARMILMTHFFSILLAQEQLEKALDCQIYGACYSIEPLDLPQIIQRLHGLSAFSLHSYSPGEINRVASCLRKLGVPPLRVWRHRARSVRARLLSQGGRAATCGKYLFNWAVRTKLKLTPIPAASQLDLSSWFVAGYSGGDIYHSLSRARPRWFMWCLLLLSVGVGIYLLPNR
Summary of the method: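 Enzyme: recombinant C-terminally truncated NS5B from genotype 1b, BK strain. Inhibitor was pre-incubated with the enzyme for 15 min. An RNA template, NTPs and [α-32P]GTP were then added, and the reaction ran for 2 h at room temperature. Product RNA was collected by filtration, and incorporated radioactivity was measured by scintillation counting.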
COc1ccc2c(C(=O)NC(CCC(=O)O)C(=O)O)cccc2c1Br (stereo unspecified) showed an IC50 of 590 nM. For CCOC(=O)N(CC(=O)O)C(=O)c1c(Br)ccc2c(C(F)(F)F)c(OC)ccc12, the IC50 was 3100 nM. C=CCOC(=O)N(CC(=O)O)C(=O)c1c(Br)ccc2c(C(F)(F)F)c(OC)ccc12 gave an IC50 of 3300 nM. In the case of COc1ccc2ccccc2c1C(=O)NC(CC(=O)O)C(=O)O (stereo unspecified), the IC50 is reported as greater than 10000 nM. For C#CCOC(=O)N(CC(=O)O)C(=O)c1c(Br)ccc2c(C(F)(F)F)c(OC)ccc12, the IC50 was 2900 nM. For COc1ccc2c(C(=O)N(CC(=O)O)C(=O)OCC(C)(C)C)c(Br)ccc2c1C(F)(F)F, the IC50 was 6400 nM. COc1ccc2c(C(=O)NC(CCC(=O)O)C(=O)O)cccc2c1C(F)(F)F (stereo unspecified) gave an IC50 of 490 nM. Work on COc1ccc2c(C(=O)NC(CC(=O)O)C(=O)O)c(Br)ccc2c1C(F)(F)F (stereo unspecified) yielded an IC50 of 910 nM. In the case of COC(=O)N(CC(=O)O)C(=O)c1c(F)ccc2c(C(F)(F)F)c(OC)ccc12, the IC50 is reported as 15200 nM. Work on COC(=O)N(CC(=O)O)C(=O)c1c(-c2ccc(Cl)cc2)ccc2c(C(F)(F)F)c(OC)ccc12 yielded an IC50 greater than 20000 nM. Compound COc1ccc2c(C(=O)NC(CC(=O)O)C(=O)O)cccc2c1Br (stereo unspecified) has an IC50 of 1200 nM. COC(=O)N(CC(=O)O)C(=O)c1cccc2c(C(F)(F)F)c(OC)ccc12 was tested, and the IC50 was greater than 26000 nM. COc1ccc2c(C(=O)NC(CCC(=O)O)C(=O)O)c(Br)ccc2c1C(F)(F)F (stereo unspecified) was tested, and the IC50 was 120 nM. For COC(=O)N(CC(=O)O)C(=O)c1c(Cl)ccc2c(C(F)(F)F)c(OC)ccc12, the IC50 was 5000 nM. In the case of COC(=O)N(CC(=O)O)C(=O)c1c(OC)ccc2c(C(F)(F)F)c(OC)ccc12, the IC50 is reported as 11300 nM. COc1ccc2c(C(=O)NC(CC(=O)O)C(=O)O)c(F)ccc2c1C(F)(F)F (stereo unspecified) was tested, and the IC50 was 2100 nM. COc1ccc2c(C(=O)N(C)CC(=O)O)c(Br)ccc2c1C(F)(F)F was tested, and the IC50 was 2000 nM. COC(=O)N(CC(=O)O)C(=O)c1c(Br)ccc2c(C(F)(F)F)c(OC)ccc12 gave an IC50 of 1400 nM. Compound COc1ccc2c(C(=O)N(CC(=O)O)CC(=O)O)cccc2c1C(F)(F)F has an IC50 of 900 nM. Compound COc1ccc2c(C(=O)NC(CCC(=O)O)C(=O)O)c(F)ccc2c1C(F)(F)F (stereo unspecified) has an IC50 of 1400 nM. For COc1ccc2c(C(=O)N(CC(=O)O)C(=O)OCC(C)C)c(Br)ccc2c1C(F)(F)F, the IC50 was 7700 nM. Compound COc1ccc2c(C(=O)N(C)CC(=O)O)c(Cl)ccc2c1C(F)(F)F has an IC50 of 5100 nM. Work on COC(=O)N(CCC(=O)O)C(=O)c1c(Br)ccc2c(C(F)(F)F)c(OC)ccc12 yielded an IC50 greater than 10000 nM. Work on CCCOC(=O)N(CC(=O)O)C(=O)c1c(Br)ccc2c(C(F)(F)F)c(OC)ccc12 yielded an IC50 of 4900 nM. COc1ccc2c(C(=O)NC(CC(=O)O)C(=O)O)cccc2c1C(F)(F)F (stereo unspecified) showed an IC50 of 1300 nM.

The compounds below were run against DNA polymerase beta (Homo sapiens, UniProt P06746) (assay: Inhibitory concentration against human beta polymerase).
For COC(=O)N(CC(=O)O)C(=O)c1c(Cl)ccc2c(C(F)(F)F)c(OC)ccc12, the IC50 was greater than 100000 nM.
